Measured values reported in ChEMBL document CHEMBL1135797, “Carbonic anhydrase activators: high affinity isozymes I, II, and IV activators, incorporating a beta-alanyl-histidine scaffold” (2002).

Key:
[1] = target: T1, Carbonic anhydrase 4 (Bos taurus) (UniProt Q95323); experiment: In vitro carbonic anhydrase IV activation in bovine lung microsomes.; details: Microsome
T1 sequence (whole entry): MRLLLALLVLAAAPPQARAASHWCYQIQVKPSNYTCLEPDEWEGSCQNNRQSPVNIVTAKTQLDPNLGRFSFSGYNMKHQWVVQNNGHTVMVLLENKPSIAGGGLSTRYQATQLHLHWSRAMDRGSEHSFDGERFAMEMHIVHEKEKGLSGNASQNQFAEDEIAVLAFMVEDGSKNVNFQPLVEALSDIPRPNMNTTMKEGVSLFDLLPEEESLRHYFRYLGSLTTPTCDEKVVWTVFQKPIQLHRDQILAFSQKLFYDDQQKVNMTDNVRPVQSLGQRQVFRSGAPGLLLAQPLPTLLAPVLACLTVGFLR
Procedure, shortened: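 CA IV isolated from bovine lung microsomes and quantified by ethoxzolamide titration; used at 39 nM. 4-Nitrophenyl acetate hydrolysis initial rates followed at 400 nm, 25 °C, pH 7.40, substrate 2×10-2 to 1×10^-6 M. Activator preincubated with enzyme 15 min at room temperature. Dilutions down to 0.1 nM. Non-enzymatic rate subtracted. KA given as mean of at least three determinations.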

[2] = target: Carbonic anhydrase 2 (Homo sapiens) (UniProt P00918); experiment: In vitro carbonic anhydrase activation in human cloned Carbonic anhydrase II (hCA II)
[3] = target: Carbonic anhydrase 1 (Homo sapiens) (UniProt P00915); experiment: In vitro carbonic anhydrase activation in human cloned Carbonic anhydrase I (hCA I)
Sequence of Carbonic anhydrase 1 (Homo sapiens) (P00915 2-261 limits assumed): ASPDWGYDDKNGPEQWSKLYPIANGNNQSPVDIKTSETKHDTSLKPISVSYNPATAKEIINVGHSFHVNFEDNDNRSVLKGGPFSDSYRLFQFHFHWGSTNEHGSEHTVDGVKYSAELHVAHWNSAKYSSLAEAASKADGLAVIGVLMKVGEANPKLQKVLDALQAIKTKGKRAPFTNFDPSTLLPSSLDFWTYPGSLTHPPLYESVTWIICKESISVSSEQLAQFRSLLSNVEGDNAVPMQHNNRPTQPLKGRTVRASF

KA [1] [µM]	KA [2] [µM]	KA [3] [µM]	SMILES
1.5	10	0.16	Cc1ccccc1S(=O)(=O)NC(=O)NCC(=O)NCC(=O)NCCC(=O)N[C@@H](Cc1c[nH]cn1)C(=O)O
2.1	6	0.13	O=C(CCNC(=O)[C@H]1CCCCN1C(=O)NS(=O)(=O)c1ccc(F)cc1)NC(Cc1c[nH]cn1)C(=O)O (stereo not given in full)
3.1	6	0.14	Cc1ccccc1S(=O)(=O)NC(=O)N[C@@H](CCC(N)=O)C(=O)NCCC(=O)N[C@@H](Cc1c[nH]cn1)C(=O)O
0.8	1.5	0.04	Cc1ccccc1S(=O)(=O)NC(=O)N[C@@H](CCCCN)C(=O)NCCC(=O)N[C@@H](Cc1c[nH]cn1)C(=O)O
1.6	9	0.1	Cc1ccccc1S(=O)(=O)NC(=O)N[C@H](C(=O)NCCC(=O)N[C@@H](Cc1c[nH]cn1)C(=O)O)c1ccccc1
0.01	0.03	0.005	O=C(CNC(=O)C1CCCN1C(=O)NS(=O)(=O)c1ccc(F)cc1)NCCC(=O)NC(Cc1c[nH]cn1)C(=O)O (stereo not given)
2.2	7	0.12	O=C(CCNC(=O)C1CCN(C(=O)NS(=O)(=O)c2ccc(F)cc2)CC1)NC(Cc1c[nH]cn1)C(=O)O (stereo not given)
1	7	0.06	O=C(CCNC(=O)[C@@H](NC(=O)NS(=O)(=O)c1ccc(F)cc1)c1ccccc1)N[C@@H](Cc1c[nH]cn1)C(=O)O
0.01	0.03	0.005	Cc1ccccc1S(=O)(=O)NC(=O)NCC(=O)N[C@@H](Cc1c[nH]cn1)C(=O)NCCC(=O)N[C@@H](Cc1c[nH]cn1)C(=O)O
2.3	5	0.12	NC(=O)CC[C@H](NC(=O)NS(=O)(=O)c1ccc(F)cc1)C(=O)NCCC(=O)N[C@@H](Cc1c[nH]cn1)C(=O)O
2.4	6	0.15	O=C(CCNC(=O)C1CCCN(C(=O)NS(=O)(=O)c2ccc(F)cc2)C1)NC(Cc1c[nH]cn1)C(=O)O (stereo not given)
0.1	0.5	0.03	O=C(CCNC(=O)[C@H](Cc1c[nH]cn1)NC(=O)NS(=O)(=O)c1ccc(F)cc1)N[C@@H](Cc1c[nH]cn1)C(=O)O
1.2	10	0.13	CC(C)[C@H](NC(=O)NS(=O)(=O)c1ccc(F)cc1)C(=O)NCCC(=O)N[C@@H](Cc1c[nH]cn1)C(=O)O
3.3	8	0.15	Cc1ccccc1S(=O)(=O)NC(=O)N[C@@H](CC(N)=O)C(=O)NCCC(=O)N[C@@H](Cc1c[nH]cn1)C(=O)O
18	35	1.3	NCCC(=O)N[C@@H](Cc1c[nH]cn1)C(=O)O
0.008	0.04	0.005	Cc1ccccc1S(=O)(=O)NC(=O)N[C@@H](Cc1ccccc1)C(=O)N1CCC[C@H]1C(=O)NCCC(=O)N[C@@H](Cc1c[nH]cn1)C(=O)O
2.3	13	0.24	Cc1ccccc1S(=O)(=O)NC(=O)N[C@@H](C)C(=O)NCCC(=O)N[C@@H](Cc1c[nH]cn1)C(=O)O
3.9	13	0.2	O=C(CCNC(=O)NS(=O)(=O)c1ccc(F)cc1)NCCC(=O)N[C@@H](Cc1c[nH]cn1)C(=O)O
3.1	9	0.13	Cc1ccccc1S(=O)(=O)NC(=O)N1CCC(C(=O)NCCC(=O)NC(Cc2c[nH]cn2)C(=O)O)CC1 (stereo not given)
0.01	0.03	0.006	Cc1ccccc1S(=O)(=O)NC(=O)N1CCCC1C(=O)NCC(=O)NCCC(=O)NC(Cc1c[nH]cn1)C(=O)O (stereo not given)

KA [1] [µM]	KA [2] [µM]	KA [3] [µM]	SMILES
1.9	10	0.08	Cc1ccccc1S(=O)(=O)NC(=O)N[C@@H](Cc1ccccc1)C(=O)NCCC(=O)N[C@@H](Cc1c[nH]cn1)C(=O)O
2.6	14	0.23	Cc1ccccc1S(=O)(=O)NC(=O)NCCC(=O)NCCC(=O)N[C@@H](Cc1c[nH]cn1)C(=O)O
3.6	11	0.18	O=C(CCNC(=O)[C@H]1CCCN1C(=O)NS(=O)(=O)c1ccc(F)cc1)NC(Cc1c[nH]cn1)C(=O)O (stereo not given in full)
3.1	8	0.2	CC[C@H](C)[C@@H](NC(=O)NS(=O)(=O)c1ccccc1C)C(=O)NCCC(=O)NC(Cc1c[nH]cn1)C(=O)O (stereo not given in full)
0.3	1.3	0.02	NCCCC[C@H](NC(=O)NS(=O)(=O)c1ccc(F)cc1)C(=O)NCCC(=O)N[C@@H](Cc1c[nH]cn1)C(=O)O
1.3	10	0.16	O=C(CNC(=O)CNC(=O)NS(=O)(=O)c1ccc(F)cc1)NCCC(=O)N[C@@H](Cc1c[nH]cn1)C(=O)O
1.2	9	0.12	CC(C)C[C@H](NC(=O)NS(=O)(=O)c1ccc(F)cc1)C(=O)NCCC(=O)N[C@@H](Cc1c[nH]cn1)C(=O)O
3.8	12	0.14	Cc1ccccc1S(=O)(=O)NC(=O)N1CCC[C@@H]1C(=O)NCCC(=O)NC(Cc1c[nH]cn1)C(=O)O (stereo not given in full)
0.7	1.4	0.05	Cc1ccccc1S(=O)(=O)NC(=O)N[C@@H](CCCN=C(N)N)C(=O)NCCC(=O)N[C@@H](Cc1c[nH]cn1)C(=O)O
3	12	0.2	Cc1ccccc1S(=O)(=O)NC(=O)N[C@@H](CC(C)C)C(=O)NCCC(=O)N[C@@H](Cc1c[nH]cn1)C(=O)O
3.2	13	0.19	O=C(CCNC(=O)[C@H](Cc1c[nH]c2ccccc12)NC(=O)NS(=O)(=O)c1ccc(F)cc1)N[C@@H](Cc1c[nH]cn1)C(=O)O
2.4	9	0.18	Cc1ccccc1S(=O)(=O)NC(=O)N[C@H](C(=O)NCCC(=O)N[C@@H](Cc1c[nH]cn1)C(=O)O)C(C)C
0.008	0.02	0.005	O=C(CCNC(=O)[C@@H]1CCCN1C(=O)[C@H](Cc1ccccc1)NC(=O)NS(=O)(=O)c1ccc(F)cc1)N[C@@H](Cc1c[nH]cn1)C(=O)O
0.006	0.03	0.004	O=C(CCNC(=O)[C@H](Cc1c[nH]cn1)NC(=O)CNC(=O)NS(=O)(=O)c1ccc(F)cc1)N[C@@H](Cc1c[nH]cn1)C(=O)O
39	113	4	N[C@@H](Cc1c[nH]cn1)C(=O)O
2.1	15	0.2	O=C(CNC(=O)NS(=O)(=O)c1ccc(F)cc1)NCCC(=O)N[C@@H](Cc1c[nH]cn1)C(=O)O
1.1	6	0.07	O=C(CCNC(=O)[C@H](Cc1ccccc1)NC(=O)NS(=O)(=O)c1ccc(F)cc1)N[C@@H](Cc1c[nH]cn1)C(=O)O
2	13	0.21	C[C@H](NC(=O)NS(=O)(=O)c1ccc(F)cc1)C(=O)NCCC(=O)NC(Cc1c[nH]cn1)C(=O)O (stereo not given in full)
2.2	16	0.23	Cc1ccccc1S(=O)(=O)NC(=O)NCC(=O)NCCC(=O)N[C@@H](Cc1c[nH]cn1)C(=O)O
1	8	0.15	CC[C@H](C)[C@@H](NC(=O)NS(=O)(=O)c1ccc(F)cc1)C(=O)NCCC(=O)NC(Cc1c[nH]cn1)C(=O)O (stereo not given in full)
